# According to article PMC4324449 (ACS Chemical Biology, 2014):
# Assays:
# [1] = Self-association by concentration-dependent UV–vis absorption; type: physicochemical; settings: for self-association by UV–vis, in words: concentration-dependent λmax, Tris buffer pH 7.4
# Summary of the method: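 Absorption spectra recorded over a foldamer dilution series in 10 or 1 mm cuvettes. λmax plotted against concentration and fitted to a monomer-hexamer equilibrium, with monomer and hexamer λmax as fitted variables. Salt series run in 0.05 M Tris, pH 7.4, at varying NaCl, with all salt conditions fitted globally.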
# [2] = Self-association by ITC heats of dilution; type: physicochemical; settings: dilution in TBS, 25 °C
# Summary of the method: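 Heats of dilution at 25 °C. Foldamer at 1 mM in TBS (0.050 M Tris, 0.150 M NaCl, pH 7.4) injected serially into TBS in the calorimetric cell. Heat per injection taken from the integrated peak area, normalized over accumulated additions and plotted against final foldamer concentration. Fitted to a monomer-dimer-hexamer or monomer-hexamer model, depending on the foldamer.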
Substance,"self-association by UV–vis, in words [1]","self-assembly by ITC, in words [2]","pK(hex-mon) UV–vis ([1]; concentration dependence of λmax in TBS pH 7.4, monomer-hexamer fit, K in M5)"
(Lys-Sal)4-COOH [Compound 2],did not appear to associate at all over this concentration range,very weak to no self-assembly,
(Lys-Sal)3-CONH2 [Compound 8],did not show any spectral changes at concentrations as high as 500 μM,,<15
(D-Cit-Sal)4-CONH2 [Compound 7],did not appear to show significant dissociation,,
